Data taken from ChEMBL document CHEMBL5724801, “EUbOPEN Chemogenomics Library - Multiplex” (2024).
Values joined by “and” are separate entries in the source; they are usually repeats but may differ in a detail not shown here. Equal entries are not always repeated.

Test system: U2OS
Assay: Multiplex assay against U2OS
Type: toxicity, cell-based
Conditions: human
Summary of the method: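 On a CQ1 microscope at 37°C and 5% CO2, live cells were imaged after compound addition. They had been stained at seeding with Hoechst33342, BioTracker Green Microtubule Cytoskeleton Dye, MitoTracker Red and Annexin V Alexa Fluor 680. CellPathfinder machine-learning gating assigned cells to Hoechst high-intensity objects or normal cells, normal cells to healthy, pyknosed or fragmented nuclei, and pyknosed cells to mitotic or apoptotic. Tubulin, mitochondrial-mass and membrane-permeability phenotypes are per cents of healthy-nucleus cells.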

[1] = 12 h, 1 µM, compound concentration 1 uM
[2] = 12 h, 10 µM, compound concentration 10 uM
[3] = 24 h, 1 µM, compound concentration 1 uM
[4] = 24 h, 10 µM, compound concentration 10 uM
[5] = 48 h, 1 µM, compound concentration 1 uM
[6] = 48 h, 10 µM, compound concentration 10 uM

## CN1CCN2c3ccccc3Cc3ccccc3C2C1.Cl (centres undefined) [MIANSERIN HYDROCHLORIDE]
[1]
  Population Apoptotic (%): 91% and 83%
  Population Fragmented Nuclei (%): 35% and 16%
  Population Healthy Nuclei (%): 56% and 77%
  Population Hoechst High Intensity Objects (%): 3% and 1%
  Population Membrane Permeable-Phenotype (%): 7% and 3%
  Population Mitochondria Different-Phenotype (%): 4% and 3%
  Population Mitotic Cells (%): 8% and 16%
  Population Normal (%): 96% and 98%
  Population Pyknosed Nuclei (%): 7% and 5%
  Population Tubulin-Different-Phenotype (%): 5% and 2%
  Total Cell Count: 162 and 109
[2]
  Population Apoptotic (%): 78% and 86%
  Population Fragmented Nuclei (%): 23% and 12%
  Population Healthy Nuclei (%): 68% and 77%
  Population Hoechst High Intensity Objects (%): 2% and 1%
  Population Membrane Permeable-Phenotype (%): 7% and 1%
  Population Mitochondria Different-Phenotype (%): 3% and 2%
  Population Mitotic Cells (%): 21% and 13%
  Population Normal (%): 97% and 98%
  Population Pyknosed Nuclei (%): 8% and 10%
  Population Tubulin-Different-Phenotype (%): 4% and 0%
  Total Cell Count: 277 and 152
[3]
  Population Apoptotic (%): 88% and 75%
  Population Fragmented Nuclei (%): 34% and 23%
  Population Healthy Nuclei (%): 56% and 70%
  Population Hoechst High Intensity Objects (%): 1% and 2%
  Population Membrane Permeable-Phenotype (%): 6% and 4%
  Population Mitochondria Different-Phenotype (%): 1% and 3%
  Population Mitotic Cells (%): 11% and 25%
  Population Normal (%): 98% and 97%
  Population Pyknosed Nuclei (%): 8% and 5%
  Population Tubulin-Different-Phenotype (%): 4% and 3%
  Total Cell Count: 197 and 142
[4]
  Population Apoptotic (%): 69% and 93%
  Population Fragmented Nuclei (%): 21% and 13%
  Population Healthy Nuclei (%): 68% and 77%
  Population Hoechst High Intensity Objects (%): 1% and 2%
  Population Membrane Permeable-Phenotype (%): 9% and 7%
  Population Mitochondria Different-Phenotype (%): 2% and 3%
  Population Normal (%): 98% and 97%
  Population Pyknosed Nuclei (%): 10% and 8%
  Population Tubulin-Different-Phenotype (%): 2%
  Total Cell Count: 319 and 183
[5]
  Population Apoptotic (%): 78%
  Population Fragmented Nuclei (%): 28% and 19%
  Population Healthy Nuclei (%): 65% and 71%
  Population Hoechst High Intensity Objects (%): 2% and 1%
  Population Membrane Permeable-Phenotype (%): 5% and 4%
  Population Mitochondria Different-Phenotype (%): 2% and 3%
  Population Mitotic Cells (%): 21%
  Population Normal (%): 97% and 98%
  Population Pyknosed Nuclei (%): 5% and 9%
  Population Tubulin-Different-Phenotype (%): 4% and 2%
  Total Cell Count: 269 and 206
[6]
  Population Apoptotic (%): 91% and 87%
  Population Fragmented Nuclei (%): 18% and 15%
  Population Healthy Nuclei (%): 71% and 73%
  Population Hoechst High Intensity Objects (%): 4% and 2%
  Population Membrane Permeable-Phenotype (%): 4%
  Population Mitochondria Different-Phenotype (%): 2% and 3%
  Population Mitotic Cells (%): 8% and 12%
  Population Normal (%): 95% and 97%
  Population Pyknosed Nuclei (%): 9% and 11%
  Population Tubulin-Different-Phenotype (%): 1% and 2%
  Total Cell Count: 397 and 285

## COCCNc1cc(NC(=O)N2CCCc3cc(CN4CCOCC4=O)c(C=O)nc32)ncc1C#N
[1]
  Population Apoptotic (%): 30.77% and 39.13%
  Population Fragmented Nuclei (%): 2.11% and 3.05%
  Population Healthy Nuclei (%): 87.63% and 82.93%
  Population Hoechst High Intensity Objects (%): 0%
  Population Membrane Permeable-Phenotype (%): 0.6% and 5.15%
  Population Mitochondria Different-Phenotype (%): 0% and 8.82%
  Population Mitotic Cells (%): 69.23% and 60.87%
  Population Normal (%): 100%
  Population Pyknosed Nuclei (%): 10.26% and 14.02%
  Population Tubulin-Different-Phenotype (%): 0.6% and 0%
  Total Cell Count: 380 and 164
[2]
  Population Apoptotic (%): 46.15% and 40%
  Population Fragmented Nuclei (%): 0.86% and 7.8%
  Population Healthy Nuclei (%): 91.64% and 78.01%
  Population Hoechst High Intensity Objects (%): 0%
  Population Membrane Permeable-Phenotype (%): 1.57% and 1.82%
  Population Mitochondria Different-Phenotype (%): 0.31% and 6.36%
  Population Mitotic Cells (%): 53.85% and 60%
  Population Normal (%): 100%
  Population Pyknosed Nuclei (%): 7.49% and 14.18%
  Population Tubulin-Different-Phenotype (%): 1.26% and 0.91%
  Total Cell Count: 347 and 141
[3]
  Population Apoptotic (%): 29.17% and 39.13%
  Population Fragmented Nuclei (%): 2.21% and 0.97%
  Population Healthy Nuclei (%): 88.93% and 87.92%
  Population Hoechst High Intensity Objects (%): 0%
  Population Membrane Permeable-Phenotype (%): 1.66% and 3.85%
  Population Mitochondria Different-Phenotype (%): 0% and 4.95%
  Population Mitotic Cells (%): 70.83% and 60.87%
  Population Normal (%): 100%
  Population Pyknosed Nuclei (%): 8.86% and 11.11%
  Population Tubulin-Different-Phenotype (%): 1.04% and 0.55%
  Total Cell Count: 542 and 207
[4]
  Population Apoptotic (%): 54.55% and 40.91%
  Population Fragmented Nuclei (%): 1.52% and 9.32%
  Population Healthy Nuclei (%): 91.34% and 77.02%
  Population Hoechst High Intensity Objects (%): 0%
  Population Membrane Permeable-Phenotype (%): 0.95% and 2.42%
  Population Mitochondria Different-Phenotype (%): 0% and 9.68%
  Population Mitotic Cells (%): 45.45% and 59.09%
  Population Normal (%): 100%
  Population Pyknosed Nuclei (%): 7.14% and 13.66%
  Population Tubulin-Different-Phenotype (%): 0.95% and 1.61%
  Total Cell Count: 462 and 161
[5]
  Population Apoptotic (%): 32.88% and 50%
  Population Fragmented Nuclei (%): 2.93% and 2.02%
  Population Healthy Nuclei (%): 89.69% and 90.49%
  Population Hoechst High Intensity Objects (%): 0%
  Population Membrane Permeable-Phenotype (%): 1.01% and 2.23%
  Population Mitochondria Different-Phenotype (%): 0.23% and 5.1%
  Population Mitotic Cells (%): 67.12% and 50%
  Population Normal (%): 100%
  Population Pyknosed Nuclei (%): 7.38% and 7.49%
  Population Tubulin-Different-Phenotype (%): 0.56% and 1.27%
  Total Cell Count: 989 and 347
[6]
  Population Apoptotic (%): 38.46% and 32.14%
  Population Fragmented Nuclei (%): 3.01% and 6.33%
  Population Healthy Nuclei (%): 86.02% and 81.86%
  Population Hoechst High Intensity Objects (%): 0%
  Population Membrane Permeable-Phenotype (%): 1.4% and 3.09%
  Population Mitochondria Different-Phenotype (%): 0.14% and 6.19%
  Population Mitotic Cells (%): 61.54% and 67.86%
  Population Normal (%): 100%
  Population Pyknosed Nuclei (%): 10.96% and 11.81%
  Population Tubulin-Different-Phenotype (%): 1.68% and 1.03%

## O=C1COc2nccc(-c3ccccc3F)c2CN1Cc1cc(C(F)(F)F)cc(C(F)(F)F)c1
[1]
  Population Apoptotic (%): 52% and 77%
  Population Fragmented Nuclei (%): 19% and 23%
  Population Healthy Nuclei (%): 72% and 67%
  Population Hoechst High Intensity Objects (%): 4% and 2%
  Population Membrane Permeable-Phenotype (%): 6% and 15%
  Population Mitochondria Different-Phenotype (%): 2% and 9%
  Population Mitotic Cells (%): 47% and 22%
  Population Normal (%): 95% and 97%
  Population Pyknosed Nuclei (%): 8%
  Population Tubulin-Different-Phenotype (%): 4% and 11%
  Total Cell Count: 252 and 108
[2]
  Population Apoptotic (%): 70% and 100%
  Population Fragmented Nuclei (%): 36% and 16%
  Population Healthy Nuclei (%): 47% and 76%
  Population Hoechst High Intensity Objects (%): 3% and 5%
  Population Membrane Permeable-Phenotype (%): 25% and 17%
  Population Mitochondria Different-Phenotype (%): 27% and 23%
  Population Normal (%): 96% and 94%
  Population Pyknosed Nuclei (%): 16% and 7%
  Population Tubulin-Different-Phenotype (%): 25% and 13%
  Total Cell Count: 200 and 112
[3]
  Population Apoptotic (%): 86% and 83%
  Population Fragmented Nuclei (%): 17% and 18%
  Population Healthy Nuclei (%): 74% and 76%
  Population Hoechst High Intensity Objects (%): 3% and 4%
  Population Membrane Permeable-Phenotype (%): 8% and 12%
  Population Mitochondria Different-Phenotype (%): 3% and 7%
  Population Mitotic Cells (%): 13% and 16%
  Population Normal (%): 96% and 95%
  Population Pyknosed Nuclei (%): 8% and 5%
  Population Tubulin-Different-Phenotype (%): 3% and 5%
  Total Cell Count: 291 and 121
[4]
  Population Apoptotic (%): 58% and 100%
  Population Fragmented Nuclei (%): 36% and 21%
  Population Healthy Nuclei (%): 43% and 70%
  Population Hoechst High Intensity Objects (%): 5%
  Population Membrane Permeable-Phenotype (%): 21% and 13%
  Population Mitochondria Different-Phenotype (%): 22% and 19%
  Population Normal (%): 94%
  Population Pyknosed Nuclei (%): 19% and 8%
  Population Tubulin-Different-Phenotype (%): 17% and 7%
  Total Cell Count: 210 and 126
[5]
  Population Apoptotic (%): 84% and 76%
  Population Fragmented Nuclei (%): 16% and 19%
  Population Healthy Nuclei (%): 74% and 69%
  Population Hoechst High Intensity Objects (%): 3%
  Population Membrane Permeable-Phenotype (%): 5% and 8%
  Population Mitochondria Different-Phenotype (%): 3% and 5%
  Population Mitotic Cells (%): 15% and 23%
  Population Normal (%): 96%
  Population Pyknosed Nuclei (%): 9% and 10%
  Population Tubulin-Different-Phenotype (%): 3%
  Total Cell Count: 425 and 166
[6]
  Population Apoptotic (%): 61% and 85%
  Population Fragmented Nuclei (%): 35% and 25%
  Population Healthy Nuclei (%): 46% and 60%
  Population Hoechst High Intensity Objects (%): 4%
  Population Membrane Permeable-Phenotype (%): 20% and 12%
  Population Mitochondria Different-Phenotype (%): 17% and 12%
  Population Mitotic Cells (%): 38% and 14%
  Population Normal (%): 95%
  Population Pyknosed Nuclei (%): 17% and 14%
  Population Tubulin-Different-Phenotype (%): 11% and 3%
  Total Cell Count: 236 and 151
